Results collected from several papers.
Effect on: metabolic stability
Host: human
Matrix: liver microsomes

c1ccc(-c2nc(Nc3ccn4nccc4c3)c3ccccc3n2)nc1 — microsomal CLint: 120 µL/min/mg
O=S(=O)(c1ccc(-c2ccc3nccc(Nc4ccccc4)c3c2)cc1)N1CCOCC1 — microsomal CLint: 71.3 µL/min/mg
COc1cc2[nH]c(C)c(-c3ccc(-c4ccccc4)cc3)c(=O)c2cc1Cl — microsomal CLint (1 µM): 14 µL/min/mg
C[C@H](C(=O)NC1Cc2ccccc2C1)c1ccc(F)cc1 — microsomal CLint (1 µM, 1 h): 120 µL/min/mg
CN(C)C(=O)c1ccc(-c2c(-c3ccccn3)nc3n2CCC3)cc1 — microsomal CLint (3 µM, pH 7.4): < 3 µL/min/mg
Cc1cccc(CNc2nc(-c3ccccn3)nc3ccccc23)n1 — microsomal CLint: 63 µL/min/mg
COc1cc2[nH]c(C)c(-c3ccc(C(F)(F)F)cc3)c(=O)c2cc1Cl — microsomal CLint (1 µM): < 7 µL/min/mg
O=S(=O)(c1ccc(-c2ccc3nccc(Nc4ncc(Cl)cn4)c3c2)cc1)N1CCOCC1 — microsomal CLint: 113 µL/min/mg
COc1cc2[nH]c(C)c(-c3cc4ccccc4o3)c(=O)c2cc1Cl — microsomal CLint (1 µM): 29 µL/min/mg
CCn1nccc1Nc1ccnc2ccc(-c3ccc(S(=O)(=O)N4CCOCC4)cc3)cc12 — microsomal CLint: 134 µL/min/mg
Fc1ccc(Nc2c(-c3ncccc3F)nc3ccccn23)cc1 — microsomal CLint (3 µM, pH 7.4): 86 µL/min/mg
Fc1ccccc1Nc1nc(-c2ccccn2)nc2ccccc12 — microsomal CLint: 88 µL/min/mg
Fc1ccc(Nc2c(-c3cccc(F)n3)nc3ccccn23)cc1 — microsomal CLint (3 µM, pH 7.4): 130 µL/min/mg
N#CC1CCN(c2nc(-c3ccccn3)nc3ccccc23)C1 (centres unmarked) — microsomal CLint: 45 µL/min/mg
Cc1cc(Nc2ccc(C(F)(F)F)cc2)n2nc(C(C)(F)F)nc2n1 — microsomal CLint (1 µM, pH 7.4): < 6 µL/min/mg
O=C(O)C1CCN(c2nc(-c3ccccn3)nc3ccccc23)C1 (centres unmarked) — microsomal CLint: 9 µL/min/mg
Fc1ccc(Nc2c(-c3ccc(F)cn3)nc3ccccn23)cc1 — microsomal CLint (3 µM, pH 7.4): 89 µL/min/mg
COc1cc2[nH]c(C)c(-c3ccc(F)cc3F)c(=O)c2cc1Cl — microsomal CLint (1 µM): 9 µL/min/mg
COc1ccc2nc(-c3cc(N(C)C)ccn3)c(N(C)c3ccc(F)cc3)n2c1 — microsomal CLint (3 µM, pH 7.4): 46 µL/min/mg
c1ccc(-c2nc(NCc3ccco3)c3ccccc3n2)nc1 — microsomal CLint: 71 µL/min/mg
Fc1cc(F)cc(Nc2c(-c3ccccn3)nc3ccccn23)c1 — microsomal CLint (3 µM, pH 7.4): 64 µL/min/mg
O=C(N[C@H](Cc1ccccc1)C(=O)Nc1ccccc1N1CCOCC1)c1cccs1 — microsomal CLint (2 µM, 40 min, pH 7.4): 1370 µL/min/mg
Cn1nccc1-c1nc(N2CCC(c3ccccn3)C2)c2ccccc2n1 (centres unmarked) — microsomal CLint: 59 µL/min/mg
O=S(=O)(c1ccc(-c2ccc3nccc(Nc4cccnc4)c3c2)cc1)N1CCOCC1 — microsomal CLint: 86.3 µL/min/mg
CCn1cc2c(N3CCC(c4ccccn4)C3)nc(-c3ccccn3)nc2n1 (centres unmarked) — microsomal CLint: < 1 µL/min/mg
Cc1cc(Nc2ccc(S(F)(F)(F)(F)F)cc2)n2ccnc2n1 — microsomal CLint: 7.1 µL/min/mg
